Here are results for six compounds from ChEMBL document CHEMBL1154048, “Design, synthesis and pharmacological evaluation of new 1-[3-(4-arylpiperazin-1-yl)-2-hydroxy-propyl]-3,3-diphenylpyrrolidin-2-one derivatives with antiarrhythmic, antihypertensive, and alpha-adrenolytic activity” (Eur J Med Chem, 2009).

Experiment [1] relates to Rattus norvegicus. As to the kind of experiment: Hypotensive activity in normotensive Wistar rat assessed as systolic blood pressure at 5 mg/kg, iv after 30 mins (Rvb=139 +/- 0.6 mmHg). The format is functional, Artery.
Experiment [2] has as its system Rattus norvegicus. Kind of experiment: Hypotensive activity in normotensive Wistar rat assessed as systolic blood pressure at 5 mg/kg, iv after 60 mins (Rvb=139 +/- 0.6 mmHg). The format is functional, Artery.
For experiment [3], the system named is Rattus norvegicus. Kind of experiment: Hypotensive activity in normotensive Wistar rat assessed as diastolic blood pressure at 5 mg/kg, iv after 5 mins (Rvb=120 +/- 1.7 mmHg). The format is functional, Artery.
Experiment [4] relates to Rattus norvegicus. As to the kind of experiment: Hypotensive activity in normotensive Wistar rat assessed as diastolic blood pressure at 5 mg/kg, iv after 20 mins (Rvb=120 +/- 1.7 mmHg). The format is functional, Artery.
In experiment [5] the test system is Rattus norvegicus. Kind of experiment: Hypotensive activity in normotensive Wistar rat assessed as systolic blood pressure at 5 mg/kg, iv after 10 mins (Rvb=140.5 +/- 1.1 mmHg). The format is functional, Artery.
The test system of experiment [6] is Rattus norvegicus. Kind of experiment: Hypotensive activity in normotensive Wistar rat assessed as systolic blood pressure at 5 mg/kg, iv after 20 mins (Rvb=140.5 +/- 1.1 mmHg). The format is functional, Artery.
Experiment [7] relates to Rattus norvegicus. As to the kind of experiment: Hypotensive activity in normotensive Wistar rat assessed as systolic blood pressure at 5 mg/kg, iv after 30 mins (Rvb=140.5 +/- 1.1 mmHg). The format is functional, Artery.
Experiment [8] concerns Rattus norvegicus. Kind of experiment: Hypotensive activity in normotensive Wistar rat assessed as diastolic blood pressure at 5 mg/kg, iv after 5 mins (Rvb=125.5 +/- 0.6 mmHg). The format is functional, Artery.
For experiment [9], the system named is Rattus norvegicus. As to the kind of experiment: Hypotensive activity in normotensive Wistar rat assessed as diastolic blood pressure at 5 mg/kg, iv after 20 mins (Rvb=125.5 +/- 0.6 mmHg). The format is functional, Artery.
In experiment [10] the test system is Rattus norvegicus. Kind of experiment: Hypotensive activity in normotensive Wistar rat assessed as diastolic blood pressure at 5 mg/kg, iv after 30 mins (Rvb=125.5 +/- 0.6 mmHg). The format is functional, Artery.
For experiment [11], the system named is Rattus norvegicus. As to the kind of experiment: Hypotensive activity in normotensive Wistar rat assessed as systolic blood pressure at 5 mg/kg, iv after 5 mins (Rvb=138 +/- 0.9 mmHg). The format is functional, Artery.
Experiment [12] concerns Rattus norvegicus. As to the kind of experiment: Hypotensive activity in normotensive Wistar rat assessed as diastolic blood pressure at 5 mg/kg, iv after 5 mins (Rvb=119 +/- 1.2 mmHg). The format is functional, Artery.
Experiment [13] has as its system Rattus norvegicus. As to the kind of experiment: Hypotensive activity in normotensive Wistar rat assessed as diastolic blood pressure at 5 mg/kg, iv after 10 mins (Rvb=119 +/- 1.2 mmHg). The format is functional, Artery.
Experiment [14] has as its system Rattus norvegicus. As to the kind of experiment: Hypotensive activity in normotensive Wistar rat assessed as diastolic blood pressure at 5 mg/kg, iv after 30 mins (Rvb=119 +/- 1.2 mmHg). The format is functional, Artery.
Experiment [15] relates to Rattus norvegicus. As to the kind of experiment: Hypotensive activity in normotensive Wistar rat assessed as diastolic blood pressure at 5 mg/kg, iv after 60 mins (Rvb=119 +/- 1.2 mmHg). The format is functional, Artery.
The target of experiment [16] is T1, Alpha-1D adrenergic receptor (Rattus norvegicus) (UniProt P23944).
T1 sequence (whole entry): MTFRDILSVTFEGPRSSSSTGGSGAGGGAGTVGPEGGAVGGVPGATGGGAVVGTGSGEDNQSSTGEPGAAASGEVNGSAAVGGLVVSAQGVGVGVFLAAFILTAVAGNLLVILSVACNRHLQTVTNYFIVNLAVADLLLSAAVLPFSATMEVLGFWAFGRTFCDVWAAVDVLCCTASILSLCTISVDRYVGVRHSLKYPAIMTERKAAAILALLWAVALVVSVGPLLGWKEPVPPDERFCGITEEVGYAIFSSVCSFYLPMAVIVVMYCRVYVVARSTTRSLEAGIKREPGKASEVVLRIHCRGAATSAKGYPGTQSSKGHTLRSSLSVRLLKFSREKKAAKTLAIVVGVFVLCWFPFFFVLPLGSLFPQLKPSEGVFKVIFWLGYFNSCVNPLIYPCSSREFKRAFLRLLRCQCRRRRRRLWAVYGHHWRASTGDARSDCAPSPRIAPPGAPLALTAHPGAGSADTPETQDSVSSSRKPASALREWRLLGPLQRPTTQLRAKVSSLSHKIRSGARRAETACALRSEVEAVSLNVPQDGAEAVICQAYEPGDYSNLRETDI
As to the kind of experiment: (§1) Antagonist activity at Alpha-1D adrenoceptor in Wistar rat thoracic aorta assessed as inhibition of noradrenaline-induced contraction after 30 mins. The format is functional, tissue-based. Summed up: (§2)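 Male Wistar rats (200–350 g) were anaesthetized with thiopental 75 mg/kg ip. Endothelium-denuded thoracic aorta rings (~4 mm) were held in Krebs–Henseleit at 37 °C, pH 7.4, gassed O2/CO2 19:1, at 2 g tension and equilibrated 3 h. Two cumulative noradrenaline curves were run 60 min apart, with 30 min antagonist incubation and continuous propranolol. EC50 came from non-linear regression, and Schild plots gave pA2. n = 5–8.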

The target in experiment [17] is T2, Alpha-1D adrenergic receptor (Rattus norvegicus, UniProt P23944).
T2 sequence (P23944 whole entry): T1 sequence (whole entry)
The description is as §1. The note with it: read-out: pA2 (converted). The format is functional, tissue-based. The method, boiled down:
as §2

Experiment [18] has as its system Rattus norvegicus. As to the kind of experiment: Hypotensive activity in normotensive Wistar rat assessed as systolic blood pressure at 5 mg/kg, iv after 30 mins (Rvb=142.5 +/- 3.6 mmHg). The format is functional, Artery.
Experiment [19] relates to Rattus norvegicus. Kind of experiment: Hypotensive activity in normotensive Wistar rat assessed as systolic blood pressure at 5 mg/kg, iv after 60 mins (Rvb=142.5 +/- 3.6 mmHg). The format is functional, Artery.
The subject of experiment [20] is Rattus norvegicus. As to the kind of experiment: Hypotensive activity in normotensive Wistar rat assessed as diastolic blood pressure at 5 mg/kg, iv after 30 mins (Rvb=127 +/- 8.1 mmHg). The format is functional, Artery.
Experiment [21] concerns Alpha-1B adrenergic receptor (Cavia porcellus). Kind of experiment: Antagonist activity at Alpha-1B adrenoceptor in guinea pig spleen assessed as inhibition of noradrenaline-induced contraction after 30 mins.
Experiment [22] concerns Rattus norvegicus. As to the kind of experiment: Hypotensive activity in normotensive Wistar rat assessed as systolic blood pressure at 5 mg/kg, iv after 10 mins (Rvb=141.3 +/- 6.4 mmHg). The format is functional, Artery.
In experiment [23] the test system is Rattus norvegicus. Kind of experiment: Hypotensive activity in normotensive Wistar rat assessed as systolic blood pressure at 5 mg/kg, iv after 20 mins (Rvb=141.3 +/- 6.4 mmHg). The format is functional, Artery.
Experiment [24] deals with Rattus norvegicus. Kind of experiment: Hypotensive activity in normotensive Wistar rat assessed as systolic blood pressure at 5 mg/kg, iv after 60 mins (Rvb=141.3 +/- 6.4 mmHg). The format is functional, Artery.
The test system of experiment [25] is Rattus norvegicus. Kind of experiment: Hypotensive activity in normotensive Wistar rat assessed as diastolic blood pressure at 5 mg/kg, iv after 30 mins (Rvb=126 +/- 4.6 mmHg). The format is functional, Artery.
Experiment [26] has as its system Rattus norvegicus. As to the kind of experiment: Hypotensive activity in normotensive Wistar rat assessed as systolic blood pressure at 2.5 mg/kg, iv after 10 mins (Rvb=125.6 +/- 7.6 mmHg). The format is functional, Artery.
In experiment [27] the test system is Rattus norvegicus. Kind of experiment: Hypotensive activity in normotensive Wistar rat assessed as diastolic blood pressure at 2.5 mg/kg, iv after 20 mins (Rvb=107.2 +/- 7.3 mmHg). The format is functional, Artery.
The subject of experiment [28] is Rattus norvegicus. Kind of experiment: Hypotensive activity in normotensive Wistar rat assessed as diastolic blood pressure at 2.5 mg/kg, iv after 60 mins (Rvb=107.2 +/- 7.3 mmHg). The format is functional, Artery.

Molecules are shown by their SMILES.

For `COc1ccccc1N1CCN(CC(O)CN2CCC(c3ccccc3)(c3ccccc3)C2=O)CC1.Cl.Cl` (stereo not drawn), the Activity in the experiment with Rattus norvegicus [1] stood at 116 mmHg; in the experiment on Rattus norvegicus [2], 112 mmHg; with Rattus norvegicus [3] it was 109 mmHg; in the experiment on Rattus norvegicus [4], 104 mmHg.
Turning to `Cl.Cl.O=C1N(CC(O)CN2CCN(c3ccccc3)CC2)CCC1(c1ccccc1)c1ccccc1` (stereo not drawn), the Activity with Rattus norvegicus [5] stood at 134.5 mmHg; with Rattus norvegicus [6], 135.5 mmHg; in the experiment with Rattus norvegicus [7] it was 129 mmHg; with Rattus norvegicus [8], 119 mmHg; with Rattus norvegicus [9], 116.5 mmHg; in the experiment on Rattus norvegicus [10], 113.5 mmHg.
As to `Cl.Cl.O=C1N(CC(O)CN2CCN(c3ccccc3C(F)(F)F)CC2)CCC1(c1ccccc1)c1ccccc1` (stereo not drawn), the Activity in the experiment on Rattus norvegicus [11] is 126 mmHg; with Rattus norvegicus [12], 103 mmHg; in the experiment on Rattus norvegicus [13] it was 106.5 mmHg; in the experiment on Rattus norvegicus [14], 103 mmHg; in the experiment on Rattus norvegicus [15] it was 100 mmHg.
As for `CCOc1ccccc1N1CCN(CC(O)CN2CCC(c3ccccc3)(c3ccccc3)C2=O)CC1.Cl.Cl` (stereo not drawn), the Activity entry in [16] is “Dose-dependent effect”; with Rattus norvegicus [18] it was 113.5 mmHg; in the experiment on Rattus norvegicus [19], 114 mmHg; with Rattus norvegicus [20], 96 mmHg; in [21] it was “Dose-dependent effect”. Further, the Kb in experiment [17] was 55 nM.
On to `Cc1ccccc1N1CCN(CC(O)CN2CCC(c3ccccc3)(c3ccccc3)C2=O)CC1.Cl.Cl` (stereo not drawn), for which the Activity with Rattus norvegicus [22] came out at 133.7 mmHg; in the experiment with Rattus norvegicus [23], 136.3 mmHg; in the experiment on Rattus norvegicus [24], 116 mmHg; with Rattus norvegicus [25], 117.7 mmHg.
Take `COc1ccc(N2CCN(CC(O)CN3CCC(c4ccccc4)(c4ccccc4)C3=O)CC2)cc1.Cl.Cl` (stereo not drawn): the Activity in the experiment on Rattus norvegicus [26] was 115.2 mmHg; in the experiment on Rattus norvegicus [27], 89.8 mmHg; with Rattus norvegicus [28], 88.2 mmHg.
